# Measurements as given in ChEMBL document CHEMBL1158703, “Psychopharmacological profile of the alkaloid psychollatine as a 5HT2A/C serotonin modulator” (2005).
# Activity calls are given as the source filed them.
# Tests used:
# Mus musculus [1] = species: Mus musculus; assay: Anticonvulsant activity against CF1 mouse assessed as protection against PTZ-induced convulsions for 60 mins; format: functional, organism-based
# How it was run: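 Male adult CF1 mice (n = 10/group) dosed i.p.; 30 min later pentylenetetrazol 88 mg/kg s.c. Each mouse placed alone in an acrylic chamber and watched 60 min for clonic convulsions lasting over 3 s. Read-out is the fraction of mice convulsing, analysed by Fisher's exact test.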
# Mus musculus [2] = assay: Antidepressant activity in CF1 mouse assessed as decrease in duration of immobility at 7.5 mg/kg during final 4 mins of the 6 mins session by forced swimming test; format: functional
# How it was run: (§1)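 Male adult CF1 mice given i.p. doses in saline (pH 7.0), N = 10. Each mouse swam 6 min in a 30 cm-diameter cylinder holding 20 cm of water at 25 ± 1 °C. Immobility was timed over the last 4 min. Values are mean ± SEM, analysed by ANOVA against saline.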
# Mus musculus [3] = assay: Antidepressant activity in CF1 mouse assessed as decrease in duration of immobility at 10 mg/kg during final 4 mins of the 6 mins session by forced swimming test; format: functional, organism-based; parameters: dose 10 mg/kg; how it was run: as §1
# Mus musculus [4] = assay: Anxiolytic activity against CF1 mouse assessed as suppression of oxotremorine-treated tremors at 3 mg/kg; format: functional, organism-based; parameters: dose 3 mg/kg
# How it was run: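 Mice received treatment i.p. 30 min before oxotremorine 0.5 mg/kg in saline. Each mouse was then placed alone in a transparent cage immediately after injection and tremor was scored. Data given as median (interquartile range); Kruskal–Wallis then Mann–Whitney U against saline + oxotremorine.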
# Mus musculus [5] = assay: Anxiolytic activity against CF1 mouse assessed as suppression of oxotremorine-treated tremors at 7.5 mg/kg; format: functional, organism-based; parameters: dose 7.5 mg/kg
# How it was run: (§2)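 Male CF1 mice were given the test drug i.p. in saline 30 min before oxotremorine 0.5 mg/kg. Each mouse was then placed alone in an acrylic cage for observation of tremor. Values are median (interquartile range), analysed by Kruskal–Wallis then Mann–Whitney U against saline + oxotremorine.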
# Mus musculus [6] = assay: Anxiolytic activity against CF1 mouse assessed as suppression of oxotremorine-treated tremors at 100 mg/kg; format: functional, organism-based; parameters: dose 100 mg/kg; how it was run: as §2
# Mus musculus [7] = assay: Effect on short term memory of CF1 mouse assessed as reduction in latency during aquisition at 100 mg/kg by passive avoidance test; format: functional
# How it was run: (§3)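 Step-down inhibitory avoidance in male CF1 mice with i.p. dosing 30 min before training. Stepping down during training gave a 0.3 mA scrambled foot shock for 15 s. The latency to step down during training was recorded, with no exclusion criterion applied. N = 20 per group; values are median (interquartile range).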
# Mus musculus [8] = assay: […] of CF1 mouse assessed as reduction in step down latency at 0.85 mg/kg by passive avoidance test; format: functional
# Mus musculus [9] = assay: Effect on short term memory of CF1 mouse assessed as reduction in step down latency at 7.5 mg/kg by passive avoidance test; format: functional
# Mus musculus [10] = assay: […] of CF1 mouse assessed as reduction in step down latency at 30 mg/kg by passive avoidance test; format: functional
# Mus musculus [11] = assay: Effect on long term memory of CF1 mouse assessed as reduction in latency during aquisition at 7.5 mg/kg by passive avoidance test; format: functional; how it was run: as §3
# Mus musculus [12] = assay: Effect on long term memory of CF1 mouse assessed as reduction in latency during aquisition at 100 mg/kg by passive avoidance test; format: functional; how it was run: as §3
# Mus musculus [13] = assay: Effect on long term memory of CF1 mouse assessed as reduction in step down latency at 7.5 mg/kg by passive avoidance test; format: functional
# How it was run: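 Step-down inhibitory avoidance in male CF1 mice dosed i.p. immediately after training, during which a 0.3 mA foot shock for 15 s followed stepping down. Test step-down latency was recorded 24 h later without shock, with a 300 s cutoff. N = 20 per group; values are median (interquartile range).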
# Mus musculus [14] = assay: Anxiolytic activity against CF1 mouse assessed as reduction in number in crossings at 200 mg/kg after 30 mins by hole-board assay; format: functional, organism-based; parameters: dose 200 mg/kg
# How it was run: (§4)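 Hole-board set 15 cm high and divided into 16 squares, with photocells counting head-dips. Male CF1 mice were dosed i.p. and placed centrally 30 min later under dim light. Over 5 min, head-dips, rearings and squares crossed were counted. Values are mean ± SEM (N = 15), analysed by one-way ANOVA then SNK.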
# Mus musculus [15] = assay: Anxiolytic activity against CF1 mouse assessed as reduction in number in head dips at 200 mg/kg after 30 mins by hole-board assay; format: functional, organism-based; parameters: dose 200 mg/kg; how it was run: as §4
# Mus musculus [16] = assay: Anxiolytic activity against CF1 mouse assessed as increase in number of rearings at 7.5 mg/kg after 30 mins by hole-board assay; format: functional, organism-based; parameters: dose 7.5 mg/kg; how it was run: as §4
# Mus musculus [17] = assay: Anxiolytic activity against CF1 mouse assessed as increase in number of crossings at 7.5 mg/kg after 30 mins by hole-board assay; format: functional, organism-based; parameters: dose 7.5 mg/kg; how it was run: as §4
# Mus musculus [18] = assay: Anxiolytic activity against CF1 mouse assessed as increase in number of head dips at 7.5 mg/kg after 30 mins by hole-board assay; format: functional, organism-based; parameters: dose 7.5 mg/kg; how it was run: as §4
# Mus musculus [19] = assay: Anxiolytic activity against CF1 mouse assessed as increase in number of rearings at 15 mg/kg after 30 mins by hole-board assay; format: functional, organism-based; parameters: dose 15 mg/kg; how it was run: as §4
# Mus musculus [20] = assay: Antidepressant activity in CF1 mouse assessed as decrease in duration of immobility at 30 mg/kg during final 4 mins of the 6 mins session by forced swimming test; format: functional, organism-based; parameters: dose 30 mg/kg; how it was run: as §1
# Mus musculus [21] = assay: […] of CF1 mouse assessed as reduction in step down latency at 3 mg/kg by passive avoidance test; format: functional
# Mus musculus [22] = assay: Anxiolytic activity against CF1 mouse assessed as increase in number of head dips at 7.5 mg/kg after 30 mins in presence of ritanserin by hole-board assay; format: functional, organism-based; parameters: dose 7.5 mg/kg
# How it was run: (§5)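 Male CF1 mice received ritanserin 2 mg/kg i.p. in 10% DMSO 30 min before the test drug at 7.5 mg/kg i.p. The 5 min hole-board session began 30 min later, counting head-dips, crossings and rearings. Values are mean ± SEM (N = 8-14), analysed by ANOVA/SNK.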
# Mus musculus [23] = assay: Anxiolytic activity against CF1 mouse assessed as increase in number of rearings at 7.5 mg/kg after 30 mins in presence of ritanserin by hole-board assay; format: functional, organism-based; parameters: dose 7.5 mg/kg; how it was run: as §5
# Mus musculus [24] = assay: Anxiolytic activity against CF1 mouse assessed as increase in time spent in light compartment at 7.5 mg/kg for 5 mins; format: functional, organism-based; parameters: dose 7.5 mg/kg
# How it was run: (§6)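 Light/dark box with a black, room-lit small compartment and a white large compartment lit at 400 lx. Male CF1 mice were acclimated at least 1 h under dim red light and dosed i.p. 30 min before testing. Recorded were latency to first entry and time spent in the light area. Values are mean ± SEM (N = 19-22), analysed by one-way ANOVA then SNK.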
# Mus musculus [25] = assay: Anxiolytic activity against CF1 mouse assessed as increase in latency to enter in the dark compartment 7.5 mg/kg for 5 mins; format: functional, organism-based; parameters: dose 7.5 mg/kg; how it was run: as §6
# Mus musculus [26] = assay: Anxiolytic activity against CF1 mouse assessed as increase in time spent in light compartment at 7.5 mg/kg in presence of ritanserin for 5 mins; format: functional, organism-based; parameters: dose 7.5 mg/kg
# How it was run: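 Male CF1 mice received ritanserin 2 mg/kg i.p. (in 10% DMSO) 30 min before the test drug at 7.5 mg/kg i.p. The light/dark test followed 30 min later, scoring latency to first entry and time in the light compartment. Values are mean ± SEM (N = 8-10), analysed by one-way ANOVA/SNK.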
# Mus musculus [27] = assay: Effect on locomotory activity in CF1 mouse assessed as change in spontaneous activity at 3 to 30 mg/kg; format: functional, organism-based
# How it was run: (§7)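 Mice were habituated singly for 10 min in photocell activity cages and then dosed i.p. Diazepam was given in 10% propylene glycol. After 30 min, crossings were recorded for 15 min. n = 10–16, ANOVA then SNK.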
# Mus musculus [28] = assay: Effect on locomotory activity in CF1 mouse assessed as change in spontaneous activity at 0.75 and 0.85 mg/kg; format: functional, organism-based; parameters: dose 0.85 mg/kg; how it was run: as §7
smiles,measurement,setting,value
COC(=O)C1=CO[C@@H](O[C@H]2O[C@H](CO)[C@@H](O)[C@H](O)[C@H]2O)[C@@H]2C([C@@H]3NCCc4c3[nH]c3ccccc43)=CC[C@H]12 [PSYCHOLLATINE],Activity,Mus musculus [1],inactive
same,Activity,Mus musculus [2],56.41 s
same,Activity,Mus musculus [3],inactive
same,Activity,Mus musculus [4],Active
same,Activity,Mus musculus [5],Active
same,Activity,Mus musculus [6],Active
same,Activity,Mus musculus [7],6.8 s
same,Activity,Mus musculus [8],8.3 s
same,Activity,Mus musculus [9],9.6 s
same,Activity,Mus musculus [10],12.8 s
same,Activity,Mus musculus [11],13.4 s
same,Activity,Mus musculus [12],5 s
same,Activity,Mus musculus [13],13.1 s
same,Activity,Mus musculus [14],Active
same,Activity,Mus musculus [15],Active
same,Activity,Mus musculus [16],Active
same,Activity,Mus musculus [17],Active
same,Activity,Mus musculus [18],Active
same,Activity,Mus musculus [19],Active
same,Activity,Mus musculus [20],inactive
same,Activity,Mus musculus [21],11.8 s
same,Activity,Mus musculus [22],inactive
same,Activity,Mus musculus [23],inactive
same,Activity,Mus musculus [24],Active
same,Activity,Mus musculus [25],Active
same,Activity,Mus musculus [26],inactive
same,Activity,Mus musculus [27],inactive
same,Activity,Mus musculus [28],inactive
